According to ChEMBL document CHEMBL3259662 (ACS Med Chem Lett, 2014):
Converted amounts (≈) assume the structure as drawn. Blank lines part the entries; values can stand above or below the compound they belong to. The source made the active and inactive calls. No cut-off for these calls is given here. Peptide text beside a SMILES is read from it. * marks the point of attachment. Boc = CC(C)(C)OC(=O)*; NHBn = c1ccc(CN*)cc1

Legend:
Vero = test: Cytotoxicity against African green monkey Vero cells assessed as cell viability after 48 hrs by neutral red uptake assay; type: cell-based; conditions: chlorocebus sabaeus
Summary of the method: (§1)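 Neutral red uptake assay in human cancer lines SK-MEL, KB, BT-549 and SK-OV-3 and in noncancerous mammalian kidney cells VERO and LLC-PK1. The highest tested concentration was 10 μg/mL.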

Aspergillus fumigatus = test: Antifungal activity against Aspergillus fumigatus by CLSI method; type: functional, organism-based
LLC-PK1 = test: Cytotoxicity against pig LLC-PK1 cells assessed as cell viability after 48 hrs by neutral red uptake assay; type: cell-based, Sus scrofa; conditions: llc-pk1, 48 h; summary of the method: as §1
Pichia kudriavzevii = test: Antifungal activity against Candida krusei by CLSI method; type: functional, organism-based
Escherichia coli = test: Antibacterial activity against Escherichia coli ATCC 35218 after 16 to 20 hrs by CLSI method; type: functional, organism-based
Candida albicans = test: Antifungal activity against Candida albicans by CLSI method; type: functional, organism-based
BT-549 = test: Cytotoxicity against human BT549 cells assessed as cell viability after 48 hrs by neutral red uptake assay; type: cell-based; conditions: bt-549, 48 h; summary of the method: as §1
Cryptococcus neoformans [1] = test: Antifungal activity against Cryptococcus neoformans ATCC 90113 at 20 ug/ml after 70 to 74 hrs by CLSI method; type: functional, organism-based
Summary of the method: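 C. neoformans screened per the CLSI protocol at the highest tested concentration of 20 μg/mL. Compounds showing no activity at this level were scored not active.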

SK-MEL = test: Cytotoxicity against human SK-MEL cells assessed as cell viability after 48 hrs by neutral red uptake assay; type: cell-based; summary of the method: as §1
Nakaseomyces glabratus = test: Antifungal activity against Candida glabrata by CLSI method; type: functional, organism-based
SK-OV-3 = test: Cytotoxicity against human SKOV3 cells assessed as cell viability after 48 hrs by neutral red uptake assay; type: cell-based; conditions: sk-ov-3, 48 h; summary of the method: as §1
KB = test: Cytotoxicity against human KB cells assessed as cell viability after 48 hrs by neutral red uptake assay; type: cell-based; summary of the method: as §1
[2] = Retention time of the compound by reverse phase HPLC analysis; type: physicochemical
Summary of the method: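 Reverse-phase HPLC on a C-18 column (25 cm × 4.6 mm, 5 μM) at 1 mL/min over 40 min. The gradient ran 85−5% with A = 0.1% TFA in H2O and B = 0.1% TFA in CH3CN. Detection was at 220 nm.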

Cryptococcus neoformans [3] = test: Antifungal activity against Cryptococcus neoformans ATCC 90113 after 70 to 74 hrs by CLSI method; type: functional, organism-based; conditions: for IC50 / MIC: Cryptococcus neoformans, ATCC 90113
Summary of the method: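 Growth inhibition of C. neoformans per the CLSI protocol. […] MIC is the lowest test concentration with no detectable growth. MFC is the lowest concentration killing 100% of the organism.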

[4] = Selectivity index, ratio of cytotoxicity for human KB cells to IC50 for Cryptococcus neoformans ATCC 90113; type: toxicity, cell-based; conditions: read-out: Selectivity Index
[5] = Selectivity index, ratio of cytotoxicity for human SK-MEL cells to IC50 for Cryptococcus neoformans ATCC 90113; type: toxicity, cell-based; conditions: read-out: Selectivity Index
[6] = Selectivity index, ratio of cytotoxicity for human BT549 cells to IC50 for Cryptococcus neoformans ATCC 90113; type: toxicity, cell-based, BT-549; conditions: read-out: Selectivity Index
[7] = Selectivity index, ratio of cytotoxicity for human SKOV3 cells to IC50 for Cryptococcus neoformans ATCC 90113; type: toxicity, cell-based, SK-OV-3; conditions: read-out: Selectivity Index
[8] = Selectivity index, ratio of cytotoxicity for African green monkey Vero cells to IC50 for Cryptococcus neoformans ATCC 90113; type: toxicity, cell-based; conditions: read-out: Selectivity Index
[9] = Selectivity index, ratio of cytotoxicity for pig LLC-PK1 cells to IC50 for Cryptococcus neoformans ATCC 90113; type: toxicity, cell-based; conditions: read-out: Selectivity Index

Structure (SMILES): N=C(N)NCCC[C@H](NC(=O)[C@H](Cc1c[nH]cn1)NC(=O)[C@@H](N)CCCNC(=N)N)C(=O)NCc1ccccc1 (H-Arg-His-Arg-NHBn)
Activity (Vero): > 10 µg/mL
Activity (Aspergillus fumigatus): inactive
Activity (LLC-PK1): > 10 µg/mL
Activity (Pichia kudriavzevii): inactive
Activity (Escherichia coli): inactive
Activity (Candida albicans): inactive
Activity (BT-549): > 10 µg/mL
Activity (Cryptococcus neoformans [1]): inactive
Activity (SK-MEL): > 10 µg/mL
Activity (Nakaseomyces glabratus): inactive
Activity (SK-OV-3): > 10 µg/mL
Activity (KB): > 10 µg/mL

Retention_time [2]: 10.75 min
Structure (SMILES): COC(=O)[C@H](CCCNC(=N)N)NC(=O)[C@H](Cc1c[nH]cn1)NC(=O)[C@H](CCCNC(=N)N)NC(=O)OC(C)(C)C (Boc-Arg-His-Arg-OMe)
Activity (Vero): > 10 µg/mL
Activity (Aspergillus fumigatus): inactive
Activity (LLC-PK1): > 10 µg/mL
Activity (Pichia kudriavzevii): inactive
Activity (Escherichia coli): inactive
Activity (Candida albicans): inactive
Activity (BT-549): > 10 µg/mL
Activity (Cryptococcus neoformans [1]): inactive
Activity (SK-MEL): > 10 µg/mL
Activity (Nakaseomyces glabratus): inactive
Activity (SK-OV-3): > 10 µg/mL
Activity (KB): > 10 µg/mL

Retention_time [2]: 11.89 min
IC50 (Cryptococcus neoformans [3]): 10.4 µg/mL (≈ 15.8 µM)
Structure (SMILES): COC(=O)[C@H](CCCNC(=N)N)NC(=O)[C@H](Cc1c[nH]c(-c2ccccc2)n1)NC(=O)[C@H](CCCNC(=N)N)NC(=O)OC(C)(C)C
Activity (Vero): > 10 µg/mL
Activity (Aspergillus fumigatus): inactive
Activity (LLC-PK1): > 10 µg/mL
Activity (Pichia kudriavzevii): inactive
Activity (Escherichia coli): inactive
Activity (Candida albicans): inactive
Activity (BT-549): > 10 µg/mL
Activity (Cryptococcus neoformans [1]): inactive
Activity (SK-MEL): > 10 µg/mL
Activity (Nakaseomyces glabratus): inactive
Activity (SK-OV-3): > 10 µg/mL
Activity (KB): > 10 µg/mL

Structure (SMILES): COC(=O)[C@H](CCCNC(=N)N)NC(=O)[C@H](Cc1c[nH]c(-c2ccccc2)n1)NC(=O)[C@@H](N)CCCNC(=N)N
Activity (Vero): > 10 µg/mL
Activity (Aspergillus fumigatus): inactive
Activity (LLC-PK1): > 10 µg/mL
Activity (Pichia kudriavzevii): inactive
Activity (Escherichia coli): inactive
Activity (Candida albicans): inactive
Activity (BT-549): > 10 µg/mL
Activity (Cryptococcus neoformans [1]): inactive
Activity (SK-MEL): > 10 µg/mL
Activity (Nakaseomyces glabratus): inactive
Activity (SK-OV-3): > 10 µg/mL
Activity (KB): > 10 µg/mL

Retention_time [2]: 17.63 min
IC50 (Cryptococcus neoformans [3]): 0.67 µg/mL (≈ 0.914 µM)
MIC (Cryptococcus neoformans [3]): 1.25 µg/mL (≈ 1.71 µM)
Structure (SMILES): CC(C)(C)OC(=O)N[C@@H](CCCNC(=N)N)C(=O)N[C@@H](Cc1c[nH]c(-c2ccccc2)n1)C(=O)N[C@@H](CCCNC(=N)N)C(=O)NCc1ccccc1
Activity (Vero): > 10 µg/mL
Activity (Aspergillus fumigatus): inactive
Activity (LLC-PK1): > 10 µg/mL
selectivity ratio [4]: > 14.9
Activity (Pichia kudriavzevii): inactive
selectivity ratio [5]: > 14.9
selectivity ratio [6]: > 14.9
selectivity ratio [7]: > 14.9
Activity (Escherichia coli): inactive
Activity (Candida albicans): inactive
Activity (BT-549): > 10 µg/mL
MFC100 (Cryptococcus neoformans [3]): 1.25 µg/mL (≈ 1.71 µM)
selectivity ratio [8]: > 14.9
Activity (SK-MEL): > 10 µg/mL
Activity (Nakaseomyces glabratus): inactive
selectivity ratio [9]: > 14.9
Activity (SK-OV-3): > 10 µg/mL
Activity (KB): > 10 µg/mL

Retention_time [2]: 19.41 min
IC50 (Cryptococcus neoformans [3]): 2.15 µg/mL (≈ 2.88 µM)
MIC (Cryptococcus neoformans [3]): 2.5 µg/mL (≈ 3.35 µM)
Structure (SMILES): Cc1ccc(-c2nc(C[C@H](NC(=O)[C@H](CCCNC(=N)N)NC(=O)OC(C)(C)C)C(=O)N[C@@H](CCCNC(=N)N)C(=O)NCc3ccccc3)c[nH]2)cc1
Activity (Vero): > 10 µg/mL
Activity (Aspergillus fumigatus): inactive
Activity (LLC-PK1): > 10 µg/mL
selectivity ratio [4]: > 4.6
Activity (Pichia kudriavzevii): inactive
selectivity ratio [5]: > 4.6
selectivity ratio [6]: > 4.6
selectivity ratio [7]: > 4.6
Activity (Escherichia coli): inactive
Activity (Candida albicans): inactive
Activity (BT-549): > 10 µg/mL
MFC100 (Cryptococcus neoformans [3]): 2.5 µg/mL (≈ 3.35 µM)
selectivity ratio [8]: > 4.6
Activity (SK-MEL): > 10 µg/mL
Activity (Nakaseomyces glabratus): inactive
selectivity ratio [9]: > 4.6
Activity (SK-OV-3): > 10 µg/mL
Activity (KB): > 10 µg/mL

IC50 (Cryptococcus neoformans [3]): 19.7 µg/mL (≈ 34.5 µM)
Structure (SMILES): COC(=O)[C@H](CCCNC(=N)N)NC(=O)[C@H](Cc1c[nH]c(-c2ccc(C)cc2)n1)NC(=O)[C@@H](N)CCCNC(=N)N
Activity (Vero): > 10 µg/mL
Activity (Aspergillus fumigatus): inactive
Activity (LLC-PK1): > 10 µg/mL
Activity (Pichia kudriavzevii): inactive
Activity (Escherichia coli): inactive
Activity (Candida albicans): inactive
Activity (BT-549): > 10 µg/mL
Activity (Cryptococcus neoformans [1]): inactive
Activity (SK-MEL): > 10 µg/mL
Activity (Nakaseomyces glabratus): inactive
Activity (SK-OV-3): > 10 µg/mL
Activity (KB): > 10 µg/mL

Retention_time [2]: 20.91 min
IC50 (Cryptococcus neoformans [3]): 0.71 µg/mL (≈ 0.995 µM)
MIC (Cryptococcus neoformans [3]): 1.25 µg/mL (≈ 1.75 µM)
Structure (SMILES): COC(=O)[C@H](CCCNC(=N)N)NC(=O)[C@H](Cc1c[nH]c(-c2ccc(C(C)(C)C)cc2)n1)NC(=O)[C@H](CCCNC(=N)N)NC(=O)OC(C)(C)C
Activity (Vero): > 10 µg/mL
Activity (Aspergillus fumigatus): inactive
Activity (LLC-PK1): > 10 µg/mL
selectivity ratio [4]: > 14.1
Activity (Pichia kudriavzevii): inactive
selectivity ratio [5]: > 14.1
selectivity ratio [6]: > 14.1
selectivity ratio [7]: > 14.1
Activity (Escherichia coli): inactive
Activity (Candida albicans): inactive
Activity (BT-549): > 10 µg/mL
MFC100 (Cryptococcus neoformans [3]): 1.25 µg/mL (≈ 1.75 µM)
selectivity ratio [8]: > 14.1
Activity (SK-MEL): > 10 µg/mL
Activity (Nakaseomyces glabratus): inactive
selectivity ratio [9]: > 14.1
Activity (SK-OV-3): > 10 µg/mL
Activity (KB): > 10 µg/mL

IC50 (Cryptococcus neoformans [3]): 19 µg/mL (≈ 39.5 µM)
Structure (SMILES): COC(=O)[C@H](CCCNC(=N)N)NC(=O)[C@H](Cc1c[nH]cn1)NC(=O)[C@@H](N)CCCNC(=N)N (H-Arg-His-Arg-OMe)
Activity (Vero): > 10 µg/mL
Activity (Aspergillus fumigatus): inactive
Activity (LLC-PK1): > 10 µg/mL
Activity (Pichia kudriavzevii): inactive
Activity (Escherichia coli): inactive
Activity (Candida albicans): inactive
Activity (BT-549): > 10 µg/mL
Activity (Cryptococcus neoformans [1]): inactive
Activity (SK-MEL): > 10 µg/mL
Activity (Nakaseomyces glabratus): inactive
Activity (SK-OV-3): > 10 µg/mL
Activity (KB): > 10 µg/mL

Retention_time [2]: 18.93 min
IC50 (Cryptococcus neoformans [3]): 0.68 µg/mL (≈ 0.891 µM)
MIC (Cryptococcus neoformans [3]): 2.5 µg/mL (≈ 3.28 µM)
Structure (SMILES): COc1ccc(-c2nc(C[C@H](NC(=O)[C@H](CCCNC(=N)N)NC(=O)OC(C)(C)C)C(=O)N[C@@H](CCCNC(=N)N)C(=O)NCc3ccccc3)c[nH]2)cc1
Activity (Vero): > 10 µg/mL
Activity (Aspergillus fumigatus): inactive
Activity (LLC-PK1): > 10 µg/mL
selectivity ratio [4]: > 14.7
Activity (Pichia kudriavzevii): inactive
selectivity ratio [5]: > 14.7
selectivity ratio [6]: > 14.7
selectivity ratio [7]: > 14.7
Activity (Escherichia coli): inactive
Activity (Candida albicans): inactive
Activity (BT-549): > 10 µg/mL
MFC100 (Cryptococcus neoformans [3]): 5 µg/mL (≈ 6.55 µM)
selectivity ratio [8]: > 14.7
Activity (SK-MEL): > 10 µg/mL
Activity (Nakaseomyces glabratus): inactive
selectivity ratio [9]: > 14.7
Activity (SK-OV-3): > 10 µg/mL
Activity (KB): > 10 µg/mL

Retention_time [2]: 14.76 min
IC50 (Cryptococcus neoformans [3]): 9.71 µg/mL (≈ 14.5 µM)
Structure (SMILES): COC(=O)[C@H](CCCNC(=N)N)NC(=O)[C@H](Cc1c[nH]c(-c2ccc(C)cc2)n1)NC(=O)[C@H](CCCNC(=N)N)NC(=O)OC(C)(C)C
Activity (Vero): > 10 µg/mL
Activity (Aspergillus fumigatus): inactive
Activity (LLC-PK1): > 10 µg/mL
selectivity ratio [4]: > 1
Activity (Pichia kudriavzevii): inactive
selectivity ratio [5]: > 1
selectivity ratio [6]: > 1
selectivity ratio [7]: > 1
Activity (Escherichia coli): inactive
Activity (Candida albicans): inactive
Activity (BT-549): > 10 µg/mL
Activity (Cryptococcus neoformans [1]): inactive
selectivity ratio [8]: > 1
Activity (SK-MEL): > 10 µg/mL
Activity (Nakaseomyces glabratus): inactive
selectivity ratio [9]: > 1
Activity (SK-OV-3): > 10 µg/mL
Activity (KB): > 10 µg/mL
